Assay results taken from ChEMBL document CHEMBL1148638, “Aminopyridine-based c-Jun N-terminal kinase inhibitors with cellular activity and minimal cross-kinase activity” (J Med Chem, 2006).

What was measured:
[1] = biological target: Mitogen-activated protein kinase 9 (Homo sapiens, UniProt P45984); assay: Inhibition of JNK2-mediated ATF2 phosphorylation
[2] = biological target: Mitogen-activated protein kinase 8 (Homo sapiens, UniProt P45983); assay: Inhibition of JNK1-mediated ATF2 phosphorylation
Chain of Mitogen-activated protein kinase 8 (P45983 whole entry): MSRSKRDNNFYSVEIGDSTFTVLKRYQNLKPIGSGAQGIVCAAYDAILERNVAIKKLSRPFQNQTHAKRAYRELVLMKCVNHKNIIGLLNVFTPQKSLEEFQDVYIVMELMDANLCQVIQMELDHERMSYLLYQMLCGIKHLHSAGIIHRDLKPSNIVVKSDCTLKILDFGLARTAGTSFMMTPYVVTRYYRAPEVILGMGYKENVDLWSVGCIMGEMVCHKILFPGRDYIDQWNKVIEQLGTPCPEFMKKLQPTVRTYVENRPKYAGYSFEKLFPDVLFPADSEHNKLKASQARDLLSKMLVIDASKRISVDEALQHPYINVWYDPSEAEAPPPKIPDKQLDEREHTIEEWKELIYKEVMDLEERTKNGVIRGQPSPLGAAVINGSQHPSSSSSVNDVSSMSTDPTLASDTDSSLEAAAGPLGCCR

[3] = biological target: c-Jun N-terminal kinase, JNK (Homo sapiens, UniProt P45983+P53779+P45984); assay: Inhibition of cJun phosphorylation in HepG2 cell line
[4] = Volume of distribution in iv dosed Sprague-Dawley rat; assay type: ADME, organism-based; conditions: in vivo, read-out: Vdss
[5] = Oral bioavailability in Sprague-Dawley rat; assay type: ADME, organism-based; conditions: in vivo
[6] = Volume of distribution at steady state in iv dosed Sprague-Dawley rat; assay type: ADME, organism-based; conditions: in vivo, read-out: Vss
[7] = AUC in po dosed Sprague-Dawley rat; assay type: ADME, organism-based; conditions: plasma
Outline: (§1)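 Sprague-Dawley rats were dosed orally. Oral half-life is reported in hours and Cmax as the maximum plasma concentration in µM. AUC is total oral exposure from t = 0 to t = ∞, in µg·h/mL.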

[8] = Tmax in po dosed Sprague-Dawley rat; assay type: ADME, organism-based; conditions: in vivo
[9] = Half life in po dosed Sprague-Dawley rat; assay type: ADME, organism-based; conditions: in vivo; outline: as §1
[10] = Half life in iv dosed Sprague-Dawley rat; assay type: ADME, organism-based; conditions: in vivo
Outline: (§2)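 Sprague-Dawley rats received 5 mg/kg intravenously. Half-life is reported in hours. AUC is total drug exposure after iv dosing, from t = 0 to t = ∞, in µg·h/mL.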

[11] = biological target: Mitogen-activated protein kinase 10 (Homo sapiens, UniProt P53779); assay: Inhibition of JNK3-mediated ATF2 phosphorylation
Chain of Mitogen-activated protein kinase 10 (P53779 whole entry): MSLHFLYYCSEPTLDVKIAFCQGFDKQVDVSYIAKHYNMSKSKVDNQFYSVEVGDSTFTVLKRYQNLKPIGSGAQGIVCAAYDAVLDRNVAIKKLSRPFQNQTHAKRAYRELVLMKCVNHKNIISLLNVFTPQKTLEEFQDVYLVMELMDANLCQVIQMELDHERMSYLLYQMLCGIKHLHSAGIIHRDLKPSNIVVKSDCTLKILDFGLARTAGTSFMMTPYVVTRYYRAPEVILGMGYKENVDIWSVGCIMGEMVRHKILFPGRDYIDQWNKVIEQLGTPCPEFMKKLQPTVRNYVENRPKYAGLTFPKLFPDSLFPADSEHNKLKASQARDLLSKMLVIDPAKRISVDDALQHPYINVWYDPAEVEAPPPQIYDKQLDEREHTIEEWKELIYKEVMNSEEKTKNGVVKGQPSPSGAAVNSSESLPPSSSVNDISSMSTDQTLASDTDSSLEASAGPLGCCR

Activated CDC42 kinase 1 = Activated CDC42 kinase 1 (Homo sapiens, UniProt Q07912); assay: Inhibition of CDC42
Chain of Activated CDC42 kinase 1 (Q07912 whole entry): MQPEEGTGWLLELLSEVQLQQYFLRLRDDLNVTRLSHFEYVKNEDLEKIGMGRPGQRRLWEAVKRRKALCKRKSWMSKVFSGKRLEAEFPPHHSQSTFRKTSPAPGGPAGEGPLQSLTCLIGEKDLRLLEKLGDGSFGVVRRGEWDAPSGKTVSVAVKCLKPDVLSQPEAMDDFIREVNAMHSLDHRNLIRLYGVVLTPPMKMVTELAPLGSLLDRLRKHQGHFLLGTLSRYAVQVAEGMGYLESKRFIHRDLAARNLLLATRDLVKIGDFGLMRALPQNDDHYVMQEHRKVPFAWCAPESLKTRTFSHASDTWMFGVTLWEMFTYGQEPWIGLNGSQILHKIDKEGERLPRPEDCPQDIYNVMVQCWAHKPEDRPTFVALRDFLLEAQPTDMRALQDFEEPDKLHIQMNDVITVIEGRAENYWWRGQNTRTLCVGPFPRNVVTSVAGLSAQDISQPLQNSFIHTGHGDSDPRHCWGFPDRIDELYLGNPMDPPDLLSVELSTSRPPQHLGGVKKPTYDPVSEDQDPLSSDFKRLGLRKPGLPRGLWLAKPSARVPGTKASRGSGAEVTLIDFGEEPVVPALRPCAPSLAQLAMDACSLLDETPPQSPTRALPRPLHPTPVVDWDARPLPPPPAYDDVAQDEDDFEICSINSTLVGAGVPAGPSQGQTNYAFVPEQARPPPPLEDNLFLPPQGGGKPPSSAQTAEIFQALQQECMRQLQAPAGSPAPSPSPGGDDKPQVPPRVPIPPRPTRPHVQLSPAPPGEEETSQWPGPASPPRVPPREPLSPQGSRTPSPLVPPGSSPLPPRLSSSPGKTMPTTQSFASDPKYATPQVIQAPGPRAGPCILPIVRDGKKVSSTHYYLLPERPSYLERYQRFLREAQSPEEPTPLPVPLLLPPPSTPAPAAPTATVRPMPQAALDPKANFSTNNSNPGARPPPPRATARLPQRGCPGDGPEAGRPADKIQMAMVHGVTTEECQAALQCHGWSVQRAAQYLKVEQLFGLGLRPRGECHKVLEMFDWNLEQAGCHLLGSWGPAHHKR
Outline: (§3)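 Recombinant kinases were commercial, or baculovirus-expressed and purified by His-tag or GST affinity. Each was incubated 1 h with biotinylated substrate peptide (2 µM), γ-[33P]-ATP (5 µM) and inhibitor (3-10000 nM, 2% DMSO) in 25 mM Hepes pH 7.5, 10 mM MgCl2, Na3VO4. Reactions were stopped with EDTA/NaCl and read by streptavidin FlashPlate capture. IC50 came from titrations, converted to Ki by Cheng-Prusoff.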

[12] = biological target: T1, Serine/threonine-protein kinase Sgk1 (Homo sapiens, UniProt O00141); assay: Inhibition of SGK
T1 sequence (O00141 whole entry): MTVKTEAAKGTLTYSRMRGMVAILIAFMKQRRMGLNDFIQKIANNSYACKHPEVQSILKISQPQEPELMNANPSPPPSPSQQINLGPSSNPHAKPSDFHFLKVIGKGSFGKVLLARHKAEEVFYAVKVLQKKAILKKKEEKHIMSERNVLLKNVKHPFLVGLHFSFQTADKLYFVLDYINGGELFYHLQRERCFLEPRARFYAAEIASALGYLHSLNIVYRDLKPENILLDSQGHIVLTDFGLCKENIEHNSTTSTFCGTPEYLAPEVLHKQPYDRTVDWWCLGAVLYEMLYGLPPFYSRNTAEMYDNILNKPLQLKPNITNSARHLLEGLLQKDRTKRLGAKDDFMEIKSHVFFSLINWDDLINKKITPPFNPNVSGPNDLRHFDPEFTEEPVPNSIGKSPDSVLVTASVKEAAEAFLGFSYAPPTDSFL

[13] = Plasma clearance in iv dosed Sprague-Dawley rat; assay type: ADME, organism-based
[14] = Cmax in po dosed Sprague-Dawley rat; assay type: ADME, organism-based; design: route oral; conditions: in vivo; outline: as §1
[15] = AUC in iv dosed Sprague-Dawley rat; assay type: ADME, organism-based; conditions: plasma; outline: as §2
[16] = biological target: T2, Calcium/calmodulin-dependent protein kinase type IV (Homo sapiens, UniProt Q16566); assay: Inhibition of CaMK4; outline: as §3
T2 sequence (Q16566 whole entry): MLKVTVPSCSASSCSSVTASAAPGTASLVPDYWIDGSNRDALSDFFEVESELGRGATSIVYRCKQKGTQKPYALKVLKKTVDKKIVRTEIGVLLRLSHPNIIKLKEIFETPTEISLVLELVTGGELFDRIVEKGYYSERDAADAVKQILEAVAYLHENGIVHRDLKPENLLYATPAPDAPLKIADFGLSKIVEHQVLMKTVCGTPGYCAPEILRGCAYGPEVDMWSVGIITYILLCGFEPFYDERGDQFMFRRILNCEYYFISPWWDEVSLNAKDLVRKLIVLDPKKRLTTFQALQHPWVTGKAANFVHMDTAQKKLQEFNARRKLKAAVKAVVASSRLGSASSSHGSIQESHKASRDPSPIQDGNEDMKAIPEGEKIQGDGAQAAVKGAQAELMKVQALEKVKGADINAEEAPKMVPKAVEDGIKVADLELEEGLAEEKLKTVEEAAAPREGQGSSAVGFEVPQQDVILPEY

Chain of Mitogen-activated protein kinase 9 (P45984 whole entry): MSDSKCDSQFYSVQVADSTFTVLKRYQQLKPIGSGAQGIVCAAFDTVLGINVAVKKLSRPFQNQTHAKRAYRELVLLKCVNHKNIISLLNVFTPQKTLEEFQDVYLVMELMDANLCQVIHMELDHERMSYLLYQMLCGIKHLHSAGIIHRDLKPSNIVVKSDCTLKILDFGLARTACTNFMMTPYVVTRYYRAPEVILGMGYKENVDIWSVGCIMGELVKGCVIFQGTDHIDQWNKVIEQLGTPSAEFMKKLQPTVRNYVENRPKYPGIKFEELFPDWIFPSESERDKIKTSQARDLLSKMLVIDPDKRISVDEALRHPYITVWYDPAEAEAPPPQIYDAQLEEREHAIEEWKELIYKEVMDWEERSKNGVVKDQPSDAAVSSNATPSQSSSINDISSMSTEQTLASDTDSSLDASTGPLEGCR

SMILES	IC50 [1]	IC50 [2]	also measured
CCOc1nc(NC(=O)Cc2cccc(C)c2)cc(N)c1C#N	790 nM	420 nM	–
CCOc1nc(NC(=O)Cc2cc(C)ccc2C)cc(N)c1C#N	> 10000 nM	4400 nM	–
CCOc1nc(NC(=O)Cc2ccccc2C)cc(N)c1C#N	740 nM	400 nM	–
CC(=O)Nc1cc(N)c(C#N)c(OCCN(C)C)n1	> 10000 nM	> 10000 nM	–
CCOc1nc(NC(=O)CN2CCOCC2)cc(N)c1C#N	1200 nM	270 nM	–
CCOc1nc(NC(=O)C(C)C)cc(N)c1C#N	8400 nM	4000 nM	–
CC(=O)Nc1cc(N)c(C#N)c(NC(C)C)n1	3000 nM	910 nM	–
CCOc1nc(NCCc2cc(OC)ccc2OC)cc(N)c1C#N	> 10000 nM	> 10000 nM	–
CCOc1nc(NC(=O)Cc2ccc(C)cc2)cc(N)c1C#N	360 nM	190 nM	EC50 [3]: 3400 nM
CCOc1nc(NC(=O)Cc2cccc(OC)c2)cc(N)c1C#N	310 nM	210 nM	EC50 [3]: 2500 nM
CCOc1nc(NC(=O)Cc2ccc(Cl)cc2)cc(N)c1C#N	610 nM	580 nM	–
CCOc1nc(NC(=O)CN(CC)CC)cc(N)c1C#N	6300 nM	2700 nM	–
CCOc1nc(NC(=O)Cc2cc(OC)c([N+](=O)[O-])cc2OC)cc(N)c1C#N	100 nM	69 nM	EC50 [3]: 910 nM
CCCCNC(=O)C1CCN(CC(=O)Nc2cc(N)c(C#N)c(OCC)n2)CC1	180 nM	69 nM	EC50 [3]: > 10000 nM
CCOc1nc(NC(=O)Cc2cc(OC)c(NC(C)=O)cc2OC)cc(N)c1C#N	26 nM	35 nM	EC50 [3]: 280 nM
CCOc1nc(NC(=O)CN2CCC(O)CC2)cc(N)c1C#N	640 nM	300 nM	–
CCCc1nc(NC(C)=O)cc(N)c1C#N	> 10000 nM	> 10000 nM	–
CCOc1nc(NC(=O)CC(C)C)cc(N)c1C#N	3500 nM	1400 nM	–
CCOc1cccc(NC(C)=O)n1	> 10000 nM	–	–
CC(=O)Nc1cc(N)c(C#N)c(OCCC(=O)O)n1	4900 nM	4800 nM	–
COc1nc(NC(C)=O)cc(N)c1C#N	4500 nM	2200 nM	–
COc1ccc(OC)c(CC(=O)Nc2cc(N)c(C#N)c(OCCO)n2)c1	240 nM	74 nM	EC50 [3]: 1600 nM
CCCCC(=O)Nc1nc(OCC)c(C#N)c(N)c1Cl	> 10000 nM	> 10000 nM	–
CCCCC(=O)N(C)c1cc(N)c(C#N)c(OCC)n1	> 10000 nM	> 10000 nM	–
CCOc1nc(NC(=O)Cc2cccc(Cl)c2)cc(N)c1C#N	900 nM	300 nM	–
CCOc1nc(NC(=O)Cc2ccccc2OC)cc(N)c1C#N	260 nM	120 nM	EC50 [3]: 1400 nM
CCNC(=O)Nc1cc(N)c(C#N)c(OCC)n1	> 10000 nM	> 10000 nM	–

SMILES	IC50 [1]	IC50 [2]	also measured
CCOc1nc(NC(=O)OC)cc(N)c1C#N	> 10000 nM	> 10000 nM	–
COc1ccc(OC)c(CC(=O)Nc2cc(N)c(C#N)cn2)c1	5100 nM	2600 nM	–
CCCCN(CCCC)CC(=O)Nc1cc(N)c(C#N)c(OCC)n1	> 10000 nM	3500 nM	–
CCCCNCC(=O)Nc1cc(N)c(C#N)c(OCC)n1	> 10000 nM	6300 nM	–
CCOc1nc(NC(C)=O)cc(C)c1C#N	> 10000 nM	> 10000 nM	–
CCOc1nc(NC(=O)Cc2ccccc2)cc(N)c1C#N	770 nM	570 nM	–
CCOc1nc(NC(=O)Cc2cc(OC)c(S(C)(=O)=O)cc2OC)cc(N)c1Cl	–	–	Vd [4]: 2 L/kg; bioavailability [5]: 49%; Vd [6]: 1.6 L/kg; AUC [7]: 1500 ng·h/mL; Tmax [8]: 0.67 h; half-life [9]: 2.1 h; half-life [10]: 0.8 h; Ki [11]: 61 nM; Ki (Activated CDC42 kinase 1): > 9500 nM; Ki [12]: > 9400 nM; clearance [13]: 28.3 mL/min/kg; Cmax [14]: 1420 nM; AUC [15]: 3000 ng·h/mL; Ki [16]: > 8600 nM
CCOc1nc(NC(=O)Cc2cc(OC)c(S(C)(=O)=O)cc2OC)cc(N)c1C#N	–	–	Vd [4]: 4.7 L/kg; bioavailability [5]: 31%; Vd [6]: 1.5 L/kg; AUC [7]: 1100 ng·h/mL; Tmax [8]: 0.5 h; half-life [9]: 1.5 h; half-life [10]: 2 h; Ki [11]: 72 nM; Ki (Activated CDC42 kinase 1): > 9500 nM; Ki [12]: > 9400 nM; clearance [13]: 25 mL/min/kg; Cmax [14]: 1360 nM; AUC [15]: 3500 ng·h/mL; Ki [16]: > 8600 nM
COCCOc1nc(NC(=O)Cc2cc(OC)ccc2OC)cc(N)c1C#N	270 nM	110 nM	EC50 [3]: 1400 nM
CCOc1nc(NC(=O)Cc2ccccc2Cl)cc(N)c1C#N	4900 nM	1100 nM	–
CC(=O)Nc1cc(N)c(C#N)c(OC2CCOC2)n1 (stereo unspecified)	2900 nM	890 nM	–
CCOc1nc(NC(=O)CN2CCC(C(=O)NC(C)C)CC2)cc(N)c1C#N	130 nM	87 nM	EC50 [3]: 3900 nM
CCCCSc1nc(NC(C)=O)cc(N)c1C#N	> 10000 nM	8900 nM	–
CCCCC(=O)Nc1cc(N)c(C#N)c(OCC)n1	690 nM	350 nM	–
CCOc1cc(NC(C)=O)nc(N)c1C#N	> 10000 nM	> 10000 nM	–
COc1cc(S(C)(=O)=O)c(OC)cc1CC(=O)Nc1cc(N)c(C#N)c(OC(C)C)n1	–	–	Vd [4]: 8.6 L/kg; bioavailability [5]: 5.7%; Vd [6]: 1.6 L/kg; AUC [7]: 120 ng·h/mL; Tmax [8]: 0.75 h; half-life [9]: 2.9 h; half-life [10]: 2 h; Ki (Activated CDC42 kinase 1): > 9500 nM; Ki [12]: > 9400 nM; clearance [13]: 50 mL/min/kg; Cmax [14]: 80 nM; AUC [15]: 2200 ng·h/mL; Ki [16]: > 8600 nM
CC(=O)Nc1cc(N)c(C#N)c(OC(C)C)n1	470 nM	310 nM	–
CCCCOc1nc(NC(C)=O)cc(N)c1C#N	4660 nM	2100 nM	–
CCOc1nc(NC(=O)Cc2cc(Br)ccc2Br)cc(N)c1C#N	> 10000 nM	3000 nM	–
CCNc1nc(NC(C)=O)cc(N)c1C#N	> 10000 nM	2400 nM	–
COc1ccc(OC)c(CC(=O)Nc2cc(N)c(C#N)c(OCCS(C)(=O)=O)n2)c1	740 nM	400 nM	–
COc1ccc(OC)c(CC(=O)Nc2cc(N)c(C#N)c(Br)n2)c1	> 10000 nM	1700 nM	–
CCOc1nc(NC(=O)Cc2cc(OC)c(Br)cc2OC)cc(N)c1C#N	160 nM	–	EC50 [3]: 890 nM
CCCN(CCO)CC(=O)Nc1cc(N)c(C#N)c(OCC)n1	740 nM	160 nM	EC50 [3]: 5500 nM
CCOc1nc(NC(=O)CN2CCCCC2)cc(N)c1C#N	3400 nM	510 nM	–
CCOc1nc(NC(=O)Cc2ccc(OC)cc2)cc(N)c1C#N	274 nM	180 nM	EC50 [3]: 1400 nM
